The source made the active and inactive calls. No cut-off for these calls is given here.
Columns and labels:
COLO 205 = assay: Antiproliferative activity against human COLO205 cells after 24 to 48 hrs by MTT assay; format: functional, cell-based
A549 = assay: Antiproliferative activity against human A549 cells after 24 to 48 hrs by MTT assay; format: functional, cell-based
HCT-116 = assay: Antiproliferative activity against human HCT116 cells after 24 to 48 hrs by MTT assay; format: functional, cell-based
[1] = Antiproliferative activity against human FR2 cells after 24 to 48 hrs by MTT assay; format: cell-based
MCF7 = assay: Antiproliferative activity against human MCF7 cells after 24 to 48 hrs by MTT assay; format: functional, cell-based
HL-60 [2] = assay: Antiproliferative activity against human HL60 cells after 24 to 48 hrs by MTT assay; format: functional, cell-based
HL-60 [3] = assay: Downregulation of p110gamma protein expression levels in human HL60 cells at 1 uM after 2 hrs by Western blot analysis relative to control; format: functional
Procedure, shortened: (§1)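 HL-60 cells were exposed to test agent at 1 µM for short time intervals, including 2 h. Expression of the p110α, p110β, p110δ and p110γ isoforms was then assessed by western blotting. p110γ blots were also quantified by densitometry at each time point.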

HL-60 [4] = assay: Downregulation of p110delta protein expression levels in human HL60 cells at 1 uM after 2 hrs by Western blot analysis; format: functional, cell-based; procedure, shortened: as §1
[5] = target: Phosphatidylinositol 4,5-bisphosphate 3-kinase catalytic subunit gamma isoform (Homo sapiens, UniProt P48736); assay: Inhibition of PI3K-gamma (unknown origin) by cell free biochemical assay
[6] = target: T1, Phosphatidylinositol 4,5-bisphosphate 3-kinase catalytic subunit delta isoform (Homo sapiens, UniProt O00329); assay: Inhibition of PI3K-delta (unknown origin) by cell free biochemical assay
T1 sequence (O00329 whole entry): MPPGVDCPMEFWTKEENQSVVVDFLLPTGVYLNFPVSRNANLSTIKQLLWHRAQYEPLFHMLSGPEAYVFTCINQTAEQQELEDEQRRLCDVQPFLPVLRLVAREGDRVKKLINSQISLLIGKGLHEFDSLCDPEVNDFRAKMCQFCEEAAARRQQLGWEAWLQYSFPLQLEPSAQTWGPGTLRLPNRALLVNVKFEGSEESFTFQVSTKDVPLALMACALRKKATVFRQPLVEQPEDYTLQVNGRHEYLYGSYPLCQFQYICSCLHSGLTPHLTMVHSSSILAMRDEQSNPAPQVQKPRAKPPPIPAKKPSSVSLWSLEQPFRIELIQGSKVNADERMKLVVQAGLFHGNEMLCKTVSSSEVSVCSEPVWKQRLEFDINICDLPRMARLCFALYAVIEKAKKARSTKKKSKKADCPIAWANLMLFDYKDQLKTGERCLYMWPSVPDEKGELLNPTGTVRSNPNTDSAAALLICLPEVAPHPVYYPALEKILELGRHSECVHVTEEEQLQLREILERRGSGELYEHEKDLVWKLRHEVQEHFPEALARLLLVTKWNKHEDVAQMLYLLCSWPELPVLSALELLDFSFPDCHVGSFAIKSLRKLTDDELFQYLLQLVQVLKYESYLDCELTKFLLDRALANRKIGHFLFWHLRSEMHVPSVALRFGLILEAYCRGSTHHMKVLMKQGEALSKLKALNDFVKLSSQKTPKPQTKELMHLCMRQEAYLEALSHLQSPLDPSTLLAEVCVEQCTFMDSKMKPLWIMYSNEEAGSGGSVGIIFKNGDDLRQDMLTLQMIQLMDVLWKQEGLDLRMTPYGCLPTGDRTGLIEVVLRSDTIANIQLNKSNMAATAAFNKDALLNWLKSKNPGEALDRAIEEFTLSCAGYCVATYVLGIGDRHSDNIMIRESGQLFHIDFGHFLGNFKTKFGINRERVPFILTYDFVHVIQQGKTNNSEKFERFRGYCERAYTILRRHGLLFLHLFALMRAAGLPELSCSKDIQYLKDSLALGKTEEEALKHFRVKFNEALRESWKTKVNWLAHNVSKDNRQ

HL-60 [7] = assay: Downregulation of p110beta protein expression levels in human HL60 cells at 1 uM after 2 hrs by Western blot analysis; format: functional, cell-based; procedure, shortened: as §1
HL-60 [8] = assay: Downregulation of p110alpha protein expression levels in human HL60 cells at 1 uM after 2 hrs by Western blot analysis; format: functional, cell-based; procedure, shortened: as §1
[9] = target: Phosphatidylinositol 4,5-bisphosphate 3-kinase catalytic subunit alpha isoform (Homo sapiens, UniProt P42336); assay: Inhibition of PI3K-alpha (unknown origin) by cell free biochemical assay
Homo sapiens = organism: Homo sapiens; assay: Selectivity index, ratio of IC50 for PI3K-delta (unknown origin) to IC50 for PI3K-gamma (unknown origin)
[10] = target: Phosphatidylinositol 4,5-bisphosphate 3-kinase catalytic subunit beta isoform (Homo sapiens, UniProt P42338); assay: Inhibition of PI3K-beta (unknown origin) by cell free biochemical assay
Phosphatidylinositol 4,5-bisphosphate 3-kinase catalytic subunit beta isoform, sequence (P42338 whole entry, canonical isoform): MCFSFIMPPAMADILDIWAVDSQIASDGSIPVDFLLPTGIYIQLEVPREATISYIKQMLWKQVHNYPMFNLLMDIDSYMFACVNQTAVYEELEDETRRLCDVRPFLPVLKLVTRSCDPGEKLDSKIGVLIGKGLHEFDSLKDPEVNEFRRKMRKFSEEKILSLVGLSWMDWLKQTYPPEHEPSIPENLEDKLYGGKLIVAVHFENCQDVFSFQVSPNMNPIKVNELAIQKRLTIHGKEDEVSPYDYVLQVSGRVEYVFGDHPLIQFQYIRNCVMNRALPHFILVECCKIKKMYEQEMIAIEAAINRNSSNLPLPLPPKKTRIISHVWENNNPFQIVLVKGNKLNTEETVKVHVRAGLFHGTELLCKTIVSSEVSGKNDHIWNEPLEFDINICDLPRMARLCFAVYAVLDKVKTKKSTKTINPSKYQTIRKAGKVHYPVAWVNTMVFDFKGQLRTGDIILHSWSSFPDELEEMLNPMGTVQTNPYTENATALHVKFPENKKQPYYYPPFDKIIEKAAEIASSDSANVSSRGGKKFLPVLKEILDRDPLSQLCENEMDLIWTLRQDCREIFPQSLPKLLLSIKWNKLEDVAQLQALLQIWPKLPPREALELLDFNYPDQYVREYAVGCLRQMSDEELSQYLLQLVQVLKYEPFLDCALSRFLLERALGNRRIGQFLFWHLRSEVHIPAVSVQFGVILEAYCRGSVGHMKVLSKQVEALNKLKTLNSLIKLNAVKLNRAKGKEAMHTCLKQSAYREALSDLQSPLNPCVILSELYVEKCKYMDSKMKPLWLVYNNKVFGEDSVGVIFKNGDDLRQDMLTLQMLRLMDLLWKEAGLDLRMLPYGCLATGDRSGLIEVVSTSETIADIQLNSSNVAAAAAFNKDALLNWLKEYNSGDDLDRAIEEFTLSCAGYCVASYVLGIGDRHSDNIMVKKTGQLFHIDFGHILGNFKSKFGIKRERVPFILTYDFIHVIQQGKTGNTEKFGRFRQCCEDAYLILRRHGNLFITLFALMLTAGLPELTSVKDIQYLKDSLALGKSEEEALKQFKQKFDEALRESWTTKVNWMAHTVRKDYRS

Phosphatidylinositol 4,5-bisphosphate 3-kinase catalytic subunit gamma isoform, sequence (P48736 whole entry, canonical isoform): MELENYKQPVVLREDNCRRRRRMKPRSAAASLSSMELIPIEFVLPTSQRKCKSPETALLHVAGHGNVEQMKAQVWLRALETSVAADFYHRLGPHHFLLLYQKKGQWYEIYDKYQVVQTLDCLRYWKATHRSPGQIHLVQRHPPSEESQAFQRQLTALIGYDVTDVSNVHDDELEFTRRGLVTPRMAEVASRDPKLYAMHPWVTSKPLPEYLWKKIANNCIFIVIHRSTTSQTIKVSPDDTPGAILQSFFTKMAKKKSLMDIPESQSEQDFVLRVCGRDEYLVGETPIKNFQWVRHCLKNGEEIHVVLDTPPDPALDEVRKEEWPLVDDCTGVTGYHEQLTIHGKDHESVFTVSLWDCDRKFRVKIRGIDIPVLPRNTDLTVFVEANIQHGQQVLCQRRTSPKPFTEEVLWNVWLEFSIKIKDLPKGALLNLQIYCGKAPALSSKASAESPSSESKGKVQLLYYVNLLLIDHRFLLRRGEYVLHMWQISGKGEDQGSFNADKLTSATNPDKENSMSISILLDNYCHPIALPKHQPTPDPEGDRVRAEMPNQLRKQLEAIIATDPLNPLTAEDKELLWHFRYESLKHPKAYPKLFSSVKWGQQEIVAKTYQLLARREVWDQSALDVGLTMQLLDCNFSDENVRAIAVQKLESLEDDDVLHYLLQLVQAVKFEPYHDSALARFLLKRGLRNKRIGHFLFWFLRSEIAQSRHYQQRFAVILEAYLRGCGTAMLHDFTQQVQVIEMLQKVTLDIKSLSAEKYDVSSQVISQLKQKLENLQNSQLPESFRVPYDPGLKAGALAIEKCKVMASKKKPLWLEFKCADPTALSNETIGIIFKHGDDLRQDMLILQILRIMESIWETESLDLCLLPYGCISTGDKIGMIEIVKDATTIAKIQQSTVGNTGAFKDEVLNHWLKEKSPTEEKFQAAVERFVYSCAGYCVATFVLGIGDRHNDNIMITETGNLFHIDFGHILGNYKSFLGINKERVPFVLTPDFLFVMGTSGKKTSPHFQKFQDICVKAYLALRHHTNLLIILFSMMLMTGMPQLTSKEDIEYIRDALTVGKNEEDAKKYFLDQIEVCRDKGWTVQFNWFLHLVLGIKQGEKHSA
Phosphatidylinositol 4,5-bisphosphate 3-kinase catalytic subunit alpha isoform, sequence (P42336 whole entry, canonical isoform): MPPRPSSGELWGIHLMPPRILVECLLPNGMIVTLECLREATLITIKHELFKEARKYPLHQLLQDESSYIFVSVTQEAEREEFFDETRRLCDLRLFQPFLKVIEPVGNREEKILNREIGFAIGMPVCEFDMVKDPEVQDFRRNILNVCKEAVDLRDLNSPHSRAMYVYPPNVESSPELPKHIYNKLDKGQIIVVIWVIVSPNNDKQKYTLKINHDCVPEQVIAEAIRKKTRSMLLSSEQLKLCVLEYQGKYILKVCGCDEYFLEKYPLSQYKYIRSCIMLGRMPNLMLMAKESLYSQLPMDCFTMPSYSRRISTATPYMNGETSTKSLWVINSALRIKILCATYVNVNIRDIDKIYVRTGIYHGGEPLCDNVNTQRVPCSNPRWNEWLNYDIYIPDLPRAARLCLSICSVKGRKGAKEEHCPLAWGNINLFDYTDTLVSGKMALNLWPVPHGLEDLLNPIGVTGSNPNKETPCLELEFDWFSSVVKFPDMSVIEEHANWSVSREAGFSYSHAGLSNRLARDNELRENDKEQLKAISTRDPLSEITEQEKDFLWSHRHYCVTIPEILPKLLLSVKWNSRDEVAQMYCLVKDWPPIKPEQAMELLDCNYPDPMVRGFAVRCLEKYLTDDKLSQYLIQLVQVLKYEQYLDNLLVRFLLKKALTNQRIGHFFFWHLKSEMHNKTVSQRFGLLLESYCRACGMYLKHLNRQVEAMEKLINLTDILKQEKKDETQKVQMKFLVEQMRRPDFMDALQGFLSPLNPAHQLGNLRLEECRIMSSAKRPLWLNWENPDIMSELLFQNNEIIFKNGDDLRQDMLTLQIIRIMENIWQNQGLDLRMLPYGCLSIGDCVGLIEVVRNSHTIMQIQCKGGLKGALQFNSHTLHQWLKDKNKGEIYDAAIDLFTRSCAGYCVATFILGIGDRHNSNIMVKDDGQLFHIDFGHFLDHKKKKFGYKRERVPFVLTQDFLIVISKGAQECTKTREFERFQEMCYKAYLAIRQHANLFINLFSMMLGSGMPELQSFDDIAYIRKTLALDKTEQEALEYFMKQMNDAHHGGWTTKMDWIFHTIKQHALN

| SMILES | IC50 (COLO 205) | IC50 (A549) | IC50 (HCT-116) | IC50 [1] | IC50 (MCF7) | IC50 (HL-60 [2]) | Activity (HL-60 [3]) | Activity (HL-60 [4]) | IC50 [5] | IC50 [6] | Activity (HL-60 [7]) | Activity (HL-60 [8]) | IC50 [9] | Ratio IC50 (Homo sapiens) | IC50 [10] |
| --- | --- | --- | --- | --- | --- | --- | --- | --- | --- | --- | --- | --- | --- | --- | --- |
| Cc1ccccc1-n1c(Cn2cc(-c3cc(C(F)(F)F)cc(C(F)(F)F)c3)nn2)nc2ccccc2c1=O | > 10 µM | > 10 µM | > 10 µM | > 10 µM | > 10 µM | > 10 µM |  |  |  |  |  |  |  |  |  |
| Cc1ccccc1-n1c(Cn2cc(COc3cccc(F)c3)nn2)nc2ccccc2c1=O | > 10 µM | > 10 µM | > 10 µM | > 10 µM | > 10 µM | > 10 µM |  |  |  |  |  |  |  |  |  |
| Cc1cccc2nc(Cn3cc(-c4ccccc4)nn3)n(-c3ccccc3C(F)(F)F)c(=O)c12 | > 10 µM | > 10 µM | > 10 µM | > 10 µM | > 10 µM | > 10 µM |  |  |  |  |  |  |  |  |  |
| Cc1cc(OCc2cn(Cc3nc4cccc(C)c4c(=O)n3-c3ccccc3C)nn2)ccc1Cl | > 10 µM | > 10 µM | > 10 µM | > 10 µM | > 10 µM | > 10 µM |  |  |  |  |  |  |  |  |  |
| Cc1ccccc1-n1c(Cn2cc(-c3ccccc3F)nn2)nc2cccc(C)c2c1=O | > 10 µM | > 10 µM | > 10 µM | > 10 µM | > 10 µM | > 10 µM |  |  |  |  |  |  |  |  |  |
| Cc1ccccc1-n1c(Cn2cc(-c3ccc(Br)cc3)nn2)nc2cccc(C)c2c1=O | > 10 µM | > 10 µM | > 10 µM | > 10 µM | > 10 µM | > 10 µM |  |  |  |  |  |  |  |  |  |
| COc1ccc(OCc2cn(Cc3nc4ccccc4c(=O)n3-c3ccccc3C)nn2)cc1 | > 10 µM | > 10 µM | > 10 µM | > 10 µM | > 10 µM | > 10 µM |  |  |  |  |  |  |  |  |  |
| Cc1ccccc1-n1c(Cn2cc(-c3ccccc3C(F)(F)F)nn2)nc2cccc(C)c2c1=O | > 10 µM | > 10 µM | > 10 µM | > 10 µM | > 10 µM | > 10 µM |  |  |  |  |  |  |  |  |  |
| Cc1ccc(-c2cn(Cc3nc4cccc(C)c4c(=O)n3-c3ccccc3C)nn2)cc1 | > 10 µM | > 10 µM | > 10 µM | > 10 µM | > 10 µM | > 10 µM |  |  |  |  |  |  |  |  |  |
| Cc1cccc(OCc2cn(Cc3nc4ccccc4c(=O)n3-c3ccccc3C)nn2)c1 | > 10 µM | > 10 µM | > 10 µM | > 10 µM | > 10 µM | > 10 µM |  |  |  |  |  |  |  |  |  |
| Cc1ccccc1-n1c(Cn2cc(-c3ccccc3C(F)(F)F)nn2)nc2ccccc2c1=O | > 10 µM | > 10 µM | > 10 µM | > 10 µM | > 10 µM | > 10 µM |  |  |  |  |  |  |  |  |  |
| Cc1ccccc1-n1c(Cn2cc(-c3ccc(OC(F)(F)F)cc3)nn2)nc2cccc(C)c2c1=O | > 10 µM | > 10 µM | > 10 µM | > 10 µM | > 10 µM | > 10 µM |  |  |  |  |  |  |  |  |  |
| Cc1ccccc1-n1c(Cn2cc(-c3ccc(-c4ccccc4)cc3)nn2)nc2cccc(C)c2c1=O | > 10 µM | > 10 µM | > 10 µM | > 10 µM | > 10 µM | > 10 µM |  |  |  |  |  |  |  |  |  |
| COc1ccc(S(=O)(=O)NCc2cn(Cc3nc4ccccc4c(=O)n3-c3ccccc3C)nn2)cc1 | > 10 µM | > 10 µM | > 10 µM | > 10 µM | > 10 µM | > 10 µM |  |  |  |  |  |  |  |  |  |
| Cc1ccccc1-n1c(Cn2cnc3c(N)ncnc32)nc2cccc(C)c2c1=O | > 10 µM | > 10 µM | > 10 µM | > 10 µM | > 10 µM | 1 µM |  |  |  |  |  |  |  |  |  |
| Cc1cccc2nc(Cn3cc(-c4cccnc4)nn3)n(-c3ccccc3C(F)(F)F)c(=O)c12 | > 10 µM | > 10 µM | > 10 µM | > 10 µM | > 10 µM | > 10 µM |  |  |  |  |  |  |  |  |  |
| COc1ccc(-c2cn(Cc3nc4cccc(C)c4c(=O)n3-c3ccccc3C(F)(F)F)nn2)c(C)c1 | > 10 µM | > 10 µM | > 10 µM | > 10 µM | > 10 µM | > 10 µM |  |  |  |  |  |  |  |  |  |
| Cc1ccccc1-n1c(Cn2cc(-c3ccc(Br)cc3)nn2)nc2ccccc2c1=O | > 10 µM | > 10 µM | > 10 µM | > 10 µM | > 10 µM | > 10 µM |  |  |  |  |  |  |  |  |  |
| Cc1ccccc1-n1c(Cn2cc(-c3ccc(-c4ccccc4)cc3)nn2)nc2ccccc2c1=O | > 10 µM | > 10 µM | > 10 µM | > 10 µM | > 10 µM | > 10 µM |  |  |  |  |  |  |  |  |  |
| COc1ccc(-c2cn(Cc3nc4cccc(C)c4c(=O)n3-c3ccccc3C)nn2)c(C)c1 | > 10 µM | > 10 µM | > 10 µM | > 10 µM | > 10 µM | 1 µM | >50% | inactive | 3 µM | 10 µM | inactive | inactive | 290 µM | 3 | 355 µM |
| Cc1ccccc1-n1c(Cn2cc(-c3cccnc3)nn2)nc2cccc(C)c2c1=O | > 10 µM | > 10 µM | > 10 µM | > 10 µM | > 10 µM | > 10 µM |  |  |  |  |  |  |  |  |  |
| Cc1ccccc1-n1c(Cn2cc(-c3ccccc3)nn2)nc2ccccc2c1=O | > 10 µM | > 10 µM | > 10 µM | > 10 µM | > 10 µM | > 10 µM |  |  |  |  |  |  |  |  |  |
| Cc1ccccc1-n1c(Cn2cc(-c3ccccc3)nn2)nc2cccc(C)c2c1=O | > 10 µM | > 10 µM | > 10 µM | > 10 µM | > 10 µM | 1 µM | >50% | inactive | 1 µM | 5 µM | inactive | inactive | 250 µM | 5 | 430 µM |
| Cc1ccccc1-n1c(Cn2cc(CNS(=O)(=O)c3ccccc3)nn2)nc2cccc(C)c2c1=O | > 10 µM | > 10 µM | > 10 µM | > 10 µM | > 10 µM | > 10 µM |  |  |  |  |  |  |  |  |  |
| Cc1ccccc1-n1c(Cn2cc(CNS(=O)(=O)c3ccc(F)cc3F)nn2)nc2cccc(C)c2c1=O | > 10 µM | > 10 µM | > 10 µM | > 10 µM | > 10 µM | > 10 µM |  |  |  |  |  |  |  |  |  |
| Cc1ccc(NCc2cn(Cc3nc4cccc(C)c4c(=O)n3-c3ccccc3C(F)(F)F)nn2)cc1C | > 10 µM | > 10 µM | > 10 µM | > 10 µM | > 10 µM | > 10 µM |  |  |  |  |  |  |  |  |  |
| Cc1ccccc1-n1c(Cn2cc(-c3ccccc3F)nn2)nc2ccccc2c1=O | > 10 µM | > 10 µM | > 10 µM | > 10 µM | > 10 µM | > 10 µM |  |  |  |  |  |  |  |  |  |

Source: ChEMBL document CHEMBL4219103, “Design and synthesis of 1,4-substituted 1H-1,2,3-triazolo-quinazolin-4(3H)-ones by Huisgen 1,3-dipolar cycloaddition with PI3Kγ isoform selective activity” (Bioorg Med Chem Lett, 2018)
